We go through 18 compounds from ChEMBL document CHEMBL1136326, “New benzylidenethiazolidinediones as antibacterial agents” (2003).

Molecules are shown by their SMILES. In brackets after ≈: the same amount, converted by molar mass.

Type in all cases: functional
Test [1] concerns Staphylococcus aureus. Description: Minimal inhibitory concentration (antibacterial activity) against Staphylococcus aureus Oxford (SAUR). In outline: (§1)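 Broth microdilution in cation-adjusted Mueller Hinton broth. Compounds in DMSO were diluted 1:10 with water to a 256 ug/mL solution, then serially 2-fold diluted, giving 0.06 to 64 μg/mL. Inoculum about 1 × 10^6 cfu/mL. Incubation at 35 C for 24 h. MIC is the lowest concentration that inhibits visible growth.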

The nature of test [2]: Minimal inhibitory concentration (antibacterial activity) against […] ERY2 (SPNE). The procedure, abridged: as §1
In test [3] the test system is Enterococcus faecalis. Briefly: Minimal inhibitory concentration (antibacterial activity) against Enterococcus faecalis 7 (EFAE). In outline:
as §1

The mark [4] stands for this setting: Staphylococcus aureus, read-out: MIC.
[5] abbreviates: Streptococcus pneumoniae, read-out: MIC.
[6] abbreviates: Enterococcus faecalis, read-out: MIC.

Take `CCCc1c(OCC(O)COc2ccc(/C=C3\CC(=O)NC3=O)cc2)ccc(Cl)c1Cl` (centres undefined): the values for the MIC in test [1] (setting [4]), in test [2] (setting [5]) and in test [3] (setting [6]) were more than 64 µg/mL, 64 µg/mL (≈ 138 µM) and 64 µg/mL (≈ 138 µM), respectively.

Consider `CCCc1c(OCC(O)COc2ccc(CC3SC(=O)NC3=O)cc2)ccc(Cl)c1Cl` (centres undefined), for which the MIC (as a rule, the least concentration at which growth counts as inhibited) in test [1] (setting [4]) stood at 8 µg/mL (≈ 16.5 µM); in test [2] (setting [5]), 8 µg/mL (≈ 16.5 µM); in test [3] (setting [6]), 16 µg/mL (≈ 33 µM).

As to `CCCc1c(OCC(=O)COc2ccc(/C=C3\SC(=O)NC3=O)cc2)ccc(Cl)c1Cl`, the MIC in test [1] (setting [4]), in test [2] (setting [5]) and in test [3] (setting [6]) was more than 64 µg/mL throughout.

In the case of `CCCc1c(OCC(O)COc2ccc(/C=C3\OC(=O)NC3=O)cc2)ccc(Cl)c1Cl` (centres undefined), the MIC was found to be 16 µg/mL (≈ 34.3 µM) in test [1] (setting [4]), 32 µg/mL (≈ 68.6 µM) in test [2] (setting [5]) and 16 µg/mL (≈ 34.3 µM) in test [3] (setting [6]).

In the case of `Cc1ccccc1OCC(O)COc1ccc(/C=C2\SC(=O)NC2=O)cc1` (centres undefined), the figures for the MIC in test [1] (setting [4]), in test [2] (setting [5]) and in test [3] (setting [6]) were 64 µg/mL (≈ 166 µM), 32 µg/mL (≈ 83 µM) and more than 64 µg/mL, respectively.

With `O=C1NC(=O)/C(=C/c2ccc(OCC(O)COc3ccccc3)cc2)S1` (centres undefined), the figures for the MIC in test [1] (setting [4]), in test [2] (setting [5]) and in test [3] (setting [6]) were more than 64 µg/mL, 64 µg/mL (≈ 172 µM) and more than 64 µg/mL, respectively.

Turning to `O=C1NC(=O)/C(=C/c2ccc(OCC(O)COc3ccc(Cl)c(Cl)c3)cc2)S1` (centres undefined), the MIC in test [1] (setting [4]), in test [2] (setting [5]) and in test [3] (setting [6]) was more than 64 µg/mL in each case.

For `CCCc1cc(Cl)c(Cl)cc1OCC(O)COc1ccc(/C=C2\SC(=O)NC2=O)cc1` (centres undefined), the values for the MIC in test [1] (setting [4]), in test [2] (setting [5]) and in test [3] (setting [6]) were 8 µg/mL (≈ 16.6 µM), 4 µg/mL (≈ 8.29 µM) and 8 µg/mL (≈ 16.6 µM), respectively.

For `CCCc1c(OC[C@@H](O)COc2ccc(/C=C3\SC(=O)NC3=O)cc2)ccc(Cl)c1Cl`, the values for the MIC in test [1] (setting [4]), in test [2] (setting [5]) and in test [3] (setting [6]) were 2 µg/mL (≈ 4.15 µM), 2 µg/mL (≈ 4.15 µM) and 4 µg/mL (≈ 8.29 µM), respectively.

For the compound `CCCc1c(OC[C@H](O)COc2ccc(/C=C3\SC(=O)NC3=O)cc2)ccc(Cl)c1Cl`, the MIC in test [1] (setting [4]) is 1 µg/mL (≈ 2.07 µM); in test [2] (setting [5]) it was 1 µg/mL (≈ 2.07 µM); in test [3] (setting [6]), 64 µg/mL (≈ 133 µM).

As for `CCCc1c(OCCCOc2ccc(/C=C3\SC(=O)NC3=O)cc2)ccc(Cl)c1Cl`, the MIC in test [1] (setting [4]), in test [2] (setting [5]) and in test [3] (setting [6]) was more than 64 µg/mL throughout.

For `CCCc1c(OCC(O)COc2ccc(/C=C3\NC(=O)NC3=O)cc2)ccc(Cl)c1Cl` (centres undefined), the MIC in test [1] (setting [4]), in test [2] (setting [5]) and in test [3] (setting [6]) was 4 µg/mL (≈ 8.6 µM) throughout.

Regarding `CCCc1c(OCC(N)COc2ccc(/C=C3\SC(=O)NC3=O)cc2)ccc(Cl)c1Cl` (centres undefined), the MIC in test [1] (setting [4]) is 16 µg/mL (≈ 33.2 µM); in test [2] (setting [5]), 2 µg/mL (≈ 4.15 µM); in test [3] (setting [6]), 32 µg/mL (≈ 66.5 µM).

For `CCCc1ccccc1OCC(O)COc1ccc(/C=C2\SC(=O)NC2=O)cc1` (centres undefined), the MIC in test [1] (setting [4]) is 16 µg/mL (≈ 38.7 µM); in test [2] (setting [5]) it was 2 µg/mL (≈ 4.84 µM); in test [3] (setting [6]), more than 64 µg/mL.

With `CCc1ccccc1OCC(O)COc1ccc(/C=C2\SC(=O)NC2=O)cc1` (centres undefined), the figures for the MIC in test [1] (setting [4]), in test [2] (setting [5]) and in test [3] (setting [6]) were 16 µg/mL (≈ 40.1 µM), 16 µg/mL (≈ 40.1 µM) and 32 µg/mL (≈ 80.1 µM), respectively.

Consider `O=C1NC(=O)/C(=C/c2ccc(OCC(O)COc3ccc(Cl)c(Cl)c3Cl)cc2)S1` (centres undefined), for which the MIC in test [1] (setting [4]), in test [2] (setting [5]) and in test [3] (setting [6]) was more than 64 µg/mL throughout.

Regarding `CCCc1c(OCC(O)COc2ccc(/C=C3\SC(=O)N(C)C3=O)cc2)ccc(Cl)c1Cl` (stereo in doubt; 6), the MIC in test [1], in test [2] and in test [3] was more than 64 µg/mL each time.

With `CCCc1c(OCC(O)COc2ccc(/C=C3\SC(=O)N(C)C3=O)cc2)ccc(Cl)c1Cl` (stereo in doubt; 12), the results for the MIC in test [1], in test [2] and in test [3] were 8 µg/mL (≈ 16.1 µM), 1 µg/mL (≈ 2.01 µM) and 4 µg/mL (≈ 8.06 µM), respectively.
